Experimental data pooled from the literature.
Matrix: plasma
Route: oral

CCc1nc2c(C)cc(N3CCN(CC(=O)N4CC(O)C4)CC3)cn2c1N(C)c1nc(-c2ccc(F)cc2)c(C#N)s1  AUC(0-inf) (human; 300 mg, fed, healthy volunteers): 16400 ng·h/mL
Cn1cc(-c2ccc(S(=O)(=O)[C@@H]3C[C@@H](C(=O)NC4(C#N)CC4)N(C(=O)C4(C(F)(F)F)CC4)C3)c(C(F)(F)F)c2)cn1  AUC(0-inf) (human; 10 mg, single dose, fasted, healthy volunteers): 995 ng·h/mL
CC(C)(O)c1ccccc1-c1ccc2[nH]c(/C=C/c3ccc(C(F)(F)F)cc3)nc2c1  AUC(0-t) (male human; 2 mg, single dose, fasted): 94.7 ng·h/mL
COc1cc(C(=O)NC2CCN(C)CC2)c(F)cc1Nc1ncc(C(F)(F)F)c(Oc2cccc3c2C(=O)N(C)C3)n1  AUC (human; 10 mg, multiple doses, once daily, steady state, patients): 0.816 µM·h
CO[C@H]1CC[C@H](N2C(=O)CNc3ncc(-c4ccc(C(C)(C)O)nc4)nc32)CC1  AUC(0-t) (human; 60 mg, multiple doses, patients): 2950 ng·h/mL
CC(C)n1cc(C#N)c2cc(-n3cc(C(=O)O)cn3)ccc21  AUC(0-inf) (human; 25 mg, single dose, fasted, healthy volunteers): 5190 ng·h/mL
COc1ccc([C@@H]2CN(C(=O)[C@@H](O)CO)C[C@@]2(C)[C@@H](C)O)cc1OC1CN(c2ccc(C)cn2)C1  AUC(0-t) (human; 40 mg, single dose, healthy volunteers): 7650 ng·h/mL
COCCOc1cnc2ccn([C@H](C)c3nnc4c(F)cc(-c5cnn(C)c5)cn34)c(=O)c2c1  AUC(0-t) (human; 400 mg, multiple doses, once daily, patients): 49600 ng·h/mL
C[C@@]1(c2cc(NC(=O)c3ccc(C#N)cn3)ccc2F)C=CSC(N)=N1  AUC(0-inf) (human; 150 mg, single dose): 14500 ng·h/mL
CC(C)(Sc1ccncc1-c1ccc(C#N)c2ccccc12)C(=O)O  AUC(0-inf) (male human; 20 mg, single dose, fasted, healthy volunteers): 540 ng·h/mL
Cn1c(=O)oc2ccc(-c3ccc(C[C@@H](C#N)NC(=O)[C@@H]4CNCCCO4)cc3)cc21  AUC (male human; 50 mg, single dose, healthy volunteers): 17.6 µM·h
